Laboratory results as given in ChEMBL document CHEMBL4425095, “Novel Cephalosporins Selectively Active on Nonreplicating Mycobacterium tuberculosis” (J Med Chem, 2016).
≈ marks a conversion by molar mass, not a printed value. Calls of active or inactive are those of the source. The calls are words filed in the database; no cut-off is given here.

Columns and labels:
[1] = Cytotoxicity against human HepG2 cells assessed as reduction in cell viability after 2 days by Celltiter-Glo reagent based assay; conditions: read-out: LD50
Method in brief: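 HepG2 cells in DMEM with 10% FBS, pyruvate, glutamine and nonessential amino acids. Seeded at 3000 cells/well and exposed 2 days to compound or vehicle (≤1% DMSO final). Reported as LD50.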

[2] = Stability in pH 5 non-replicating medium containing 0.5 mM NaNO2 assessed as parent compound remaining at 5 to 50 ug/ml at 37 degC measured every 12 hrs up to 144 hrs by LC-MS analysis; format: physicochemical; conditions: buffer
Method in brief: (§1)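 Compound at 50 μg/mL in cell-free PBS pH 7.4, or nonreplicating medium pH 5.0 (BSA, tyloxapol, lysine, pantothenate omitted) with or without 0.5 mM NaNO2. Poorly soluble compounds at 5 μg/mL in 50:50 acetonitrile mixtures, pH readjusted to 5.0.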

[3] = Stability in pH 5 non-replicating medium assessed as parent compound remaining at 5 to 50 ug/ml at 37 degC measured every 12 hrs up to 144 hrs by LC-MS analysis; format: physicochemical; conditions: buffer; method in brief: as §1
[4] = system: Mycobacterium tuberculosis; assay: Bactericidal activity against wild-type replicating Mycobacterium tuberculosis H37Rv assessed as reduction in CFU in presence of beta-lactamase inhibitor clavulanate; format: functional, organism-based
[5] = Stability in pH 7.4 phosphate buffer solution assessed as parent compound remaining at 5 to 50 ug/ml at 37 degC measured every 12 hrs up to 144 hrs by LC-MS analysis; format: physicochemical; method in brief: as §1
[6] = system: Mycobacterium tuberculosis; assay: Bactericidal activity against wild-type non-replicating Mycobacterium tuberculosis H37Rv multi-stress model at 0.1 to 100 ug/ml incubated for 7 days measured at OD580 = 0.01 by charcoal agar resazurin assay; format: functional, organism-based

SMILES	CC50 at 48 h [1]	also measured
CCCCOC(=O)C1=C(C)CS[C@@H]2[C@H](NC(=O)CCc3ccc(Cl)cc3)C(=O)N12	> 100 µg/mL	
COC(=O)C1=C(C)CS[C@@H]2[C@H](NC(=O)[C@H](N)c3ccccc3)C(=O)N12	> 100 µg/mL	
CC1=C(c2nc(C)no2)N2C(=O)[C@@H](NC(=O)OC(C)(C)C)[C@H]2SC1	> 100 µg/mL	
CCCN[C@@H]1C(=O)N2C(C(=O)OCCC)=C(C)CS[C@H]12	> 100 µg/mL	Stability [2]: 40%; Stability [3]: 100%; Activity [4]: inactive; Stability [5]: 100%
CCCc1noc(C2=C(C)CS[C@@H]3[C@H](NC(=O)CCc4ccc(OC)cc4)C(=O)N23)n1	> 100 µg/mL	Activity [6]: Active
CCOC(=O)C1=C(C)CS[C@@H]2[C@H](NC(=O)COc3ccc(OC)cc3)C(=O)N12	> 100 µg/mL	
CCCCOC(=O)C1=C(C)CS[C@@H]2[C@H](NC(=O)CCc3ccccc3)C(=O)N12	> 100 µg/mL	Activity [6]: Active
COC(=O)C1=C(C)CS[C@@H]2[C@H](NC(=O)COc3ccc(OC)cc3)C(=O)N12	> 100 µg/mL	
CCCc1noc(C2=C(C)CS[C@@H]3[C@H](NC(=O)COc4ccc(Cl)cc4)C(=O)N23)n1	64.3 µg/mL (≈ 143 µM)	Activity [6]: Active
COc1ccc(CCC(=O)N[C@@H]2C(=O)N3C(c4nc(C)no4)=C(C)CS[C@H]23)cc1	> 100 µg/mL	
CCCOC(=O)C1=C(C)CS[C@@H]2[C@H](NC(=O)[C@H](N)c3ccccc3)C(=O)N12	> 100 µg/mL	
CCCOC(=O)C1=C(C)CS[C@@H]2[C@H](NC(=O)COc3ccc(OC)cc3)C(=O)N12	> 100 µg/mL	
CCOC(=O)C1=C(C)CS[C@@H]2[C@H](NC(=O)COc3ccc(Cl)cc3)C(=O)N12	41 µg/mL (≈ 99.8 µM)	
CC1=C(c2nc(C)no2)N2C(=O)[C@@H](NC(=O)Cc3ccc(Cl)c(Cl)c3)[C@H]2SC1	18.9 µg/mL (≈ 42.9 µM)	
CCCc1noc(C2=C(C)CS[C@@H]3[C@H](NC(=O)CCc4ccccc4Cl)C(=O)N23)n1	> 100 µg/mL	
C#CCOC(=O)C1=C(C)CS[C@@H]2[C@H](NC(=O)CCc3ccccc3)C(=O)N12	> 100 µg/mL	
COc1ccc(OCC(=O)N[C@@H]2C(=O)N3C(C(=O)OCc4ccccc4)=C(C)CS[C@H]23)cc1	> 100 µg/mL	
CCOC(=O)C1=C(C)CS[C@@H]2[C@H](NC(=O)COc3ccccc3)C(=O)N12	> 100 µg/mL	
C#CCOC(=O)C1=C(C)CS[C@@H]2[C@H](NC(=O)CCc3ccc(Cl)cc3)C(=O)N12	> 100 µg/mL	
CCOC(=O)C1=C(C)CS[C@@H]2[C@H](NC(=O)CCc3ccccc3)C(=O)N12	> 100 µg/mL	
CCCc1noc(C2=C(C)CS[C@@H]3[C@H](NC(=O)Cc4ccc(Cl)cc4)C(=O)N23)n1	20.6 µg/mL (≈ 47.6 µM)	
COc1ccc(CCC(=O)N[C@@H]2C(=O)N3C(C(=O)OCc4ccccc4)=C(C)CS[C@H]23)cc1	> 100 µg/mL	

SMILES	CC50 at 48 h [1]	also measured
CC1=C(c2nc(C)no2)N2C(=O)[C@@H](NC(=O)OCC(C)(C)C)[C@H]2SC1	> 100 µg/mL	
CCCOC(=O)C1=C(C)CS[C@@H]2[C@H](NC(=O)CCc3ccc(OC)cc3)C(=O)N12	> 100 µg/mL	
COC(=O)C1=C(C)CS[C@@H]2[C@H](NC(=O)COc3ccccc3)C(=O)N12	> 100 µg/mL	
COC(=O)C1=C(C)CS[C@@H]2[C@H](NC(=O)CCc3ccccc3)C(=O)N12	> 100 µg/mL	
CCCCOC(=O)C1=C(C)CS[C@@H]2[C@H](NC(=O)CCc3ccc(OC)cc3)C(=O)N12	> 100 µg/mL	
COC(=O)C1=C(C)CS[C@@H]2[C@H](NC(=O)[C@@H](c3ccccc3)N(C)C)C(=O)N12	> 100 µg/mL	
CCCc1noc(C2=C(C)CS[C@@H]3[C@H](NC(=O)c4ccc(Cl)cc4)C(=O)N23)n1	> 100 µg/mL	Activity [6]: Active
CCOC(=O)C1=C(C)CS[C@@H]2[C@H](NC(=O)CCc3ccc(OC)cc3)C(=O)N12	> 100 µg/mL	Activity [6]: Active
CCCCOc1ccc(CCC(=O)N[C@@H]2C(=O)N3C(c4nc(CCC)no4)=C(C)CS[C@H]23)cc1	> 100 µg/mL	
CC1=C(C(=O)O)N2C(=O)[C@@H](NC(=O)c3ccc(Cl)cc3)[C@H]2SC1	> 100 µg/mL	
CCCc1noc(C2=C(C)CS[C@@H]3[C@H](NC(=O)CCc4ccc(Cl)cc4)C(=O)N23)n1	> 100 µg/mL	
CC1=C(C(=O)O)N2C(=O)[C@@H](NC(=O)CCc3ccc(Br)cc3)[C@H]2SC1	> 100 µg/mL	
CCSC(=O)N[C@@H]1C(=O)N2C(c3nc(C)no3)=C(C)CS[C@H]12	> 100 µg/mL	
CCCCOC(=O)C1=C(C)CS[C@@H]2[C@H](NC(=O)COc3ccc(OC)cc3)C(=O)N12	> 100 µg/mL	
CC1=C(c2nc(C)no2)N2C(=O)[C@@H](NC(=O)Cc3ccc(C)cc3)[C@H]2SC1	> 100 µg/mL	
C#CCNC(=O)C1=C(C)CS[C@@H]2[C@H](NC(=O)COc3ccccc3)C(=O)N12	> 100 µg/mL	
CCCOC(=O)C1=C(C)CS[C@@H]2[C@H](NC(=O)COc3ccc(Cl)cc3)C(=O)N12	49.2 µg/mL (≈ 116 µM)	
COc1ccc(CC(=O)N[C@@H]2C(=O)N3C(c4nc(C)no4)=C(C)CS[C@H]23)cc1	> 100 µg/mL	
CCCc1noc(C2=C(C)CS[C@@H]3[C@H](NC(=O)Cc4ccc(OC)cc4)C(=O)N23)n1	72.4 µg/mL (≈ 169 µM)	
CC1=C(C(=O)OCc2ccccc2)N2C(=O)[C@@H](NC(=O)COc3ccc(Cl)cc3)[C@H]2SC1	> 100 µg/mL	
CC1=C(c2nc(C)no2)N2C(=O)[C@@H](NC(=O)[C@H](N)c3ccccc3)[C@H]2SC1	> 100 µg/mL	
CC1=C(c2nc(C)no2)N2C(=O)[C@@H](NC(=O)Cc3ccccc3)[C@H]2SC1	> 100 µg/mL	

SMILES	CC50 at 48 h [1]	also measured
CC1=C(C(=O)O)N2C(=O)[C@@H](NC(=O)Cc3ccc(Cl)cc3)[C@H]2SC1	> 100 µg/mL	
CCCCOC(=O)C1=C(C)CS[C@@H]2[C@H](NC(=O)COc3ccc(Cl)cc3)C(=O)N12	> 100 µg/mL	
CCCc1noc(C2=C(C)CS[C@@H]3[C@H](NC(=O)Cc4ccccc4)C(=O)N23)n1	> 100 µg/mL	
CCCOC(=O)C1C(C)=CS[C@@H]2[C@H](NC(=O)CCc3ccc(OC)cc3)C(=O)N12 (some centres undefined)	> 100 µg/mL	
CC(=O)OCC1=C(C(=O)O)N2C(=O)[C@@H](NC(=O)Cc3cccs3)[C@H]2SC1 [CEPHALOTHIN]	> 100 µg/mL	
CCCOC(=O)C1=C(C)CS[C@@H]2[C@H](NC(=O)CCc3ccccc3)C(=O)N12	> 100 µg/mL	
CC1=C(c2nc(C)no2)N2C(=O)[C@@H](NC(=O)Cc3ccc(Cl)cc3)[C@H]2SC1	> 100 µg/mL	
CCCCOC(=O)C1C(C)=CS[C@@H]2[C@H](NC(=O)COc3ccccc3)C(=O)N12 (some centres undefined)	61.8 µg/mL (≈ 153 µM)	
CCCOC(=O)N[C@@H]1C(=O)N2C(C(=O)OCCC)=C(C)CS[C@H]12	> 100 µg/mL	Stability [2]: 100%; Stability [3]: 100%; Activity [4]: inactive; Stability [5]: 80%
COC(=O)C1=C(C)CS[C@@H]2[C@H](NC(=O)COc3ccc(Cl)cc3)C(=O)N12	> 100 µg/mL	
CC1=CS[C@@H]2[C@H](NC(=O)COc3ccccc3)C(=O)N2[C@H]1CO	> 100 µg/mL	
C=CC1=C(C(=O)O)N2C(=O)[C@@H](NC(=O)/C(=N\O)c3csc(N)n3)[C@H]2SC1	> 100 µg/mL	
CCCCOc1ccc(CCC(=O)N[C@@H]2C(=O)N3C(c4nc(C)no4)=C(C)CS[C@H]23)cc1	74.4 µg/mL (≈ 163 µM)	
CCCc1noc(C2=C(C)CS[C@@H]3[C@H](NC(=O)CCc4ccc(F)cc4)C(=O)N23)n1	> 100 µg/mL	
CCCc1noc(C2=C(C)CS[C@@H]3[C@H](NC(=O)Cc4ccc(C)cc4)C(=O)N23)n1	> 100 µg/mL	
CC1=C(c2nc(C)no2)N2C(=O)[C@@H](NC(=O)OCC(Cl)(Cl)Cl)[C@H]2SC1	> 100 µg/mL	Activity [6]: Active
COC(=O)C1=C(C)CS[C@@H]2[C@H](NC(=O)CCc3ccc(OC)cc3)C(=O)N12	> 100 µg/mL	
CC1=C(c2nc(C)no2)N2C(=O)[C@@H](NC(=O)COc3ccc(Cl)cc3)[C@H]2SC1	19.5 µg/mL (≈ 46.4 µM)	Activity [6]: Active
CCCc1noc(C2=C(C)CS[C@@H]3[C@H](NC(=O)CCc4ccc(C)cc4)C(=O)N23)n1	> 100 µg/mL	
C#CCOC(=O)C1=C(C)CS[C@@H]2[C@H](NC(=O)COc3ccc(Cl)cc3)C(=O)N12	63.4 µg/mL (≈ 151 µM)	
